This note sets out measurements from ChEMBL document CHEMBL1151976, “Bioactive sulfated sesterterpene alkaloids and sesterterpene sulfates from the marine sponge Fasciospongia sp” (J Nat Prod, 2009).

The test system of test [1] is LNCaP. Description: Cytotoxicity against human LNCAP cells at 20 ug/ml after 72 hrs by SRB assay. Type of test: functional, cell-based. The method, boiled down:
(§1)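 Single-concentration screen at 20 µg/mL. Cells seeded at 10^6 cells/mL in 96-well plates, sample added in 10% DMSO, incubated 72 h at 37 °C. Viability by sulforhodamine B staining, compared with a 0.5% DMSO-treated control.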
Background: Sulforhodamine B stains cellular protein and so reports cell mass.

The test system of test [2] is MCF7. Put plainly: Cytotoxicity against human MCF7 cells at 20 ug/ml after 72 hrs by SRB assay. It counts as functional, cell-based. The method, boiled down:
as §1

Test [3] deals with Lu1. Description: Cytotoxicity against human Lu1 cells at 20 ug/ml after 72 hrs by SRB assay. It counts as functional, cell-based. The method in brief: as §1
Test [4] has as its system Streptomyces. Description: Antimicrobial activity against Streptomyces 85E assessed as inhibition of hyphae formation at 5 ug/disk after 30 hrs. It counts as functional. The settings on record: for zone of inhibition at 5 µg/disc: read-out: IZ. The method in brief: (§2)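 Streptomyces 85E mycelial fragments spread as a lawn on minimal medium ISP 4 agar. Compounds in MeOH loaded onto 7 mm filter disks, air-dried, placed on plates, incubated 30 °C for 30 h. Read-out: clear or bald (hyphae-free) zone diameter around the disk; >9 mm counted active. Surfactin positive control, MeOH negative control; run in duplicate.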

Test [5] deals with Streptomyces. Put plainly: Antimicrobial activity against Streptomyces 85E assessed as inhibition of hyphae formation at 2.5 ug/disk after 30 hrs. Type of test: functional. The method, boiled down: as §2
Test [6] deals with Streptomyces. Put plainly: Antimicrobial activity against Streptomyces 85E assessed as inhibition of hyphae formation at 20 ug/disk after 30 hrs. It counts as functional. Particulars: read-out: IZ. The method, boiled down:
as §2

The subject of test [7] is Streptomyces. Description: Antimicrobial activity against Streptomyces 85E assessed as inhibition of hyphae formation at 10 ug/disk after 30 hrs. It counts as functional. Particulars: read-out: IZ. The method, boiled down:
as §2

Test [8] relates to MCF7. Description: Cytotoxicity against human MCF7 cells after 72 hrs by SRB assay. It counts as functional, cell-based. The settings on record: MCF7, 72 h. The method in brief: (§3)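 Cells seeded at 10^6 cells/mL in 96-well plates. Six serial dilutions of sample in 10% DMSO added in triplicate. Incubated 72 h at 37 °C; viability measured by sulforhodamine B staining. IC50 is the concentration giving 50% growth inhibition relative to 0.5% DMSO-treated control, averaged over two independent experiments.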

For test [9], the system named is LNCaP. Put plainly: Cytotoxicity against human LNCAP cells after 72 hrs by SRB assay. It counts as functional, cell-based. The method in brief:
as §3

The test system of test [10] is Lu1. Put plainly: Cytotoxicity against human Lu1 cells after 72 hrs by SRB assay. Type of test: functional, cell-based. Particulars: Lu1, 72 h. The method in brief:
as §3

The subject of another test is HeLa. Description: Cytotoxicity against human HeLa cells after 72 hrs by SRB assay. Type of test: functional, cell-based.

What is called IC50 is the concentration that inhibits the measured activity by half. Low values mean greater potency in that assay, high ones weaker potency in that assay.

Values after ≈ are worked out from the molar mass of the structure shown. Active and inactive are the calls of the source. The rule behind the calls is not given here.

Take `C[C@H]1CC[C@H]2C(=CCCC2(C)C)[C@@]1(C)CCC(CCCC1=CCN(CCCCNC(=N)N)C1=O)COS(=O)(=O)O` (stereo not given in full) [FASCIOSPONGINE C]: the Activity entry in the test on LNCaP [1], in the test with MCF7 [2] and in the test with Lu1 [3] was “Not toxic” each time. In addition, the “inhibition zone (IZ)” value with Streptomyces [4] and in the test with Streptomyces [5] was “inactive” throughout. For the same compound, in the test with Streptomyces [6], the zone of inhibition at 20 µg/disc stood at 14 mm. Moreover, in the test with Streptomyces [7], the zone of inhibition at 10 µg/disc stood at 13 mm.
For `C[C@H]1CC[C@H]2C(=CCCC2(C)C)[C@@]1(C)CCC(CCCC1=CC(=O)N(CCc2c[nH]cn2)C1=O)COS(=O)(=O)O` (stereo not given in full) [19-OXOFASCIOSPONGINE A], the IC50 was 13.4 µM with MCF7 [8], 21.8 µM with LNCaP [9] and 5 µM in the test with Lu1 [10]. In the test with Streptomyces [4], the zone of inhibition at 5 µg/disc was 16 mm. In the test with Streptomyces [5] (read-out: IZ), the zone of inhibition at 2.5 µg/disc was found to be 14 mm. Moreover, the zone of inhibition at 20 µg/disc with Streptomyces [6] worked out at 25 mm. In the test with Streptomyces [7], the zone of inhibition at 10 µg/disc is 20 mm.
`C[C@H]1CC[C@H]2C(=CCCC2(C)C)[C@@]1(C)CCC(CCCC1=CC(=O)OC1)COS(=O)(=O)O` (stereo not given in full) [HALISULFATE 9]: the Activity entry in the test on LNCaP [1], in the test with MCF7 [2] and in the test on Lu1 [3] was “Not toxic” each time. The “inhibition zone (IZ)” value with Streptomyces [4] and in the test with Streptomyces [5] was “inactive” each time. In the test on Streptomyces [6], the zone of inhibition at 20 µg/disc is 16 mm. Besides, the zone of inhibition at 10 µg/disc in the test on Streptomyces [7] was found to be 14 mm.
On to `C[C@H]1CC[C@H]2C(=CCCC2(C)C)[C@@]1(C)CCC(CCCC1=CCN(CCc2c[nH]cn2)C1=O)COS(=O)(=O)O` (stereo not given in full) [FASCIOSPONGINE A], for which the Activity entry with LNCaP [1], in the test with MCF7 [2] and in the test on Lu1 [3] was “Not toxic” each time. In the test with Streptomyces [4], the zone of inhibition at 5 µg/disc was determined as 14 mm. The “inhibition zone (IZ)” value in the test on Streptomyces [5] was “inactive”. Also, in the test with Streptomyces [6], the zone of inhibition at 20 µg/disc is 18 mm. In addition, in the test on Streptomyces [7], the zone of inhibition at 10 µg/disc was determined as 16 mm.
Turning to `C[C@H]1CC[C@H]2C(=CCCC2(C)C)[C@@]1(C)CCC(CCCC1=CC(=O)OC1O)COS(=O)(=O)O` (stereo not given in full), the Activity entry in the test on LNCaP [1], in the test with MCF7 [2] and with Lu1 [3] was “Not toxic” each time. Moreover, the “inhibition zone (IZ)” value in the test on Streptomyces [4] and in the test on Streptomyces [5] was “inactive” in each case. The zone of inhibition at 20 µg/disc in the test on Streptomyces [6] amounted to 19 mm. Further, the zone of inhibition at 10 µg/disc with Streptomyces [7] is 13 mm.
Regarding `C[C@H]1CC[C@H]2C(=CCCC2(C)C)[C@@]1(C)CCC(CCCc1ccoc1)COS(=O)(=O)O` (stereo not given in full) [HALISULFATE 7], the Activity result with LNCaP [1], with MCF7 [2] and in the test with Lu1 [3] was “Not toxic” each time. This compound showed an IC50 with HeLa of 16 µg/mL (≈ 35.3 µM). Also, the “inhibition zone (IZ)” value in the test with Streptomyces [4] and with Streptomyces [5] was “inactive” in each case. For the same compound, the zone of inhibition at 20 µg/disc in the test with Streptomyces [6] came to 18 mm. Moreover, the zone of inhibition at 10 µg/disc with Streptomyces [7] is 15 mm.
`C[C@H]1CC[C@H]2C(=CCCC2(C)C)[C@@]1(C)CCC(CCCC1=CC(=O)N(CCc2c[nH]cn2)C1)COS(=O)(=O)O` (stereo not given in full) [FASCIOSPONGINE B]: the Activity result in the test on LNCaP [1], in the test on MCF7 [2] and in the test with Lu1 [3] was “Not toxic” in each case. Besides, the zone of inhibition at 5 µg/disc with Streptomyces [4] was 15 mm. In addition, in the test on Streptomyces [5], the “inhibition zone (IZ)” value is “inactive”. Further, in the test with Streptomyces [6], the zone of inhibition at 20 µg/disc came out at 19 mm. In addition, in the test on Streptomyces [7], the zone of inhibition at 10 µg/disc worked out at 17 mm.
